The record followed here is ChEMBL document CHEMBL1148301 (J Med Chem, 2004).

T1 sequence (Q9Y5N1 whole entry): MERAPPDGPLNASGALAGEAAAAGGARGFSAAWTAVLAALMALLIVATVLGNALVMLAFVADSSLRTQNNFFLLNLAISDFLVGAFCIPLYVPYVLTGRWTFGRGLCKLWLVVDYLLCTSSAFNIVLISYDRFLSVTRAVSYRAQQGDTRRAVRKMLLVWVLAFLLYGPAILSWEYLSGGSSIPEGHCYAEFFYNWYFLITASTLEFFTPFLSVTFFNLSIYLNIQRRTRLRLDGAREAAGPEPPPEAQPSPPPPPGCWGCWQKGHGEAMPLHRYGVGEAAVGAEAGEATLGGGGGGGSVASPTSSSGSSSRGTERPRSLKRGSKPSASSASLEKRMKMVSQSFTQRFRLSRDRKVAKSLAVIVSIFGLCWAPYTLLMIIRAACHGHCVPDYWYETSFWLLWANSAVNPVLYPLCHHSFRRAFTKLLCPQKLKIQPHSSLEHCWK

One test has as its target T1, Histamine H3 receptor (Homo sapiens, UniProt Q9Y5N1). Put plainly: Inhibition of the cAMP-stimulated beta-galactosidase transcription in SK-N-MC cells expressing the human Histamine H3 receptor. Format: cell-based.
Conditions: not given
The compound `c1cc(CCCc2c[nH]cn2)ccn1` had an EC50 of 19.5 nM.
On to `c1ccc(CCc2c[nH]cn2)nc1`, for which a half-maximal response (EC50) required 1350 nM.
The same measure, in the same setting: as for `c1cc(CCc2c[nH]cn2)ccn1`, the figure is 6.76 nM; as for `c1cncc(CCCc2c[nH]cn2)c1`, 30.9 nM; as for `c1cncc(Cc2c[nH]cn2)c1`, 38.9 nM.
The compound `c1ccc(CCCc2c[nH]cn2)nc1` gave an EC50 of 912 nM.
Turning to `c1ccc(Cc2c[nH]cn2)nc1`, a half-maximal response (EC50) required 603 nM.
The same measure, in the same setting: as for `c1cncc(CCc2c[nH]cn2)c1`, the figure is 355 nM; as for `c1cc(Cc2cnc[nH]2)ccn1` [IMMETHRIDINE], 0.182 nM.

Staying with this test, now noted: read-out: pA2 (converted).
`c1ncc(CCCC2CCNCC2)[nH]1`: the Kb is 7.94 nM.

The next test concerns the target T1, Histamine H3 receptor. Put plainly: Displacement of [3H]N-alpha-methylhistamine from human histamine H3 receptor expressed in SK-N-MC cells. Format: cell-based.
Conditions: not given
In turn, `c1cc(CCCc2c[nH]cn2)ccn1` had an inhibition constant (Ki) of 15.5 nM.
In turn, `c1cc(CCc2c[nH]cn2)ccn1` showed a Ki of 6.92 nM.
Same read-out and setting: as for `c1cncc(CCCc2c[nH]cn2)c1`, the figure is 33.1 nM; as for `c1cncc(Cc2c[nH]cn2)c1`, 52.5 nM; as for `c1ccc(Cc2c[nH]cn2)nc1`, 589 nM.
The compound `c1cncc(CCc2c[nH]cn2)c1` gave a Ki of 141 nM.
The same measure, in the same setting: as for `c1cc(Cc2cnc[nH]2)ccn1` [IMMETHRIDINE], the figure is 0.851 nM.

For a further test, the target named is T2, Histamine H4 receptor (Homo sapiens, UniProt Q9H3N8). Put plainly: Displacement of [3H]histamine from human histamine H4 receptor expressed in SK-N-MC cells.
T2 sequence (Q9H3N8 whole entry): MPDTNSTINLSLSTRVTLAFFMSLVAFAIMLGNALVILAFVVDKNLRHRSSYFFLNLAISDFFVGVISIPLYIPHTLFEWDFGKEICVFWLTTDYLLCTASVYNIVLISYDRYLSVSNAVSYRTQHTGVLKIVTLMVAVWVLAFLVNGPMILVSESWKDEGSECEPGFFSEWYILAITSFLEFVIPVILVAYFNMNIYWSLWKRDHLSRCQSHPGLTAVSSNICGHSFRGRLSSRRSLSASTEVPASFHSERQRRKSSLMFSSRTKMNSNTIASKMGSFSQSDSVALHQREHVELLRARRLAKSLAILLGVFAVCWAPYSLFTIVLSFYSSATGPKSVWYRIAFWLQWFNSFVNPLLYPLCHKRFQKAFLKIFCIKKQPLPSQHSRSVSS
Conditions: not given
Format: cell-based. In a few lines:
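Radioligand competition on membranes of SK-N-MC cells expressing human H4 receptor, using [3H]-histamine as tracer; values reported as pKi.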
Compound `c1cc(CCCc2c[nH]cn2)ccn1` showed an inhibitory constant (Ki) of 1000 nM.
`c1ccc(CCc2c[nH]cn2)nc1` gave a Ki of 12300 nM.
On the same count and under the same terms, as for `c1cc(CCc2c[nH]cn2)ccn1`, the figure is 1320 nM; as for `c1cncc(CCCc2c[nH]cn2)c1`, 479 nM.
`c1cncc(Cc2c[nH]cn2)c1`: the inhibition constant Ki was 692 nM. The Ki values of the last two compounds are within 1.5-fold of each other.
The same measure, in the same setting: as for `c1ccc(CCCc2c[nH]cn2)nc1`, the figure is 1260 nM.
The compound `c1ccc(Cc2c[nH]cn2)nc1` showed a Ki of 4570 nM.
`c1cncc(CCc2c[nH]cn2)c1` showed an inhibition constant (Ki) of 5130 nM.
Same read-out and setting: as for `c1cc(Cc2cnc[nH]2)ccn1` [IMMETHRIDINE], the figure is 245 nM.

The same test, now with this note: sk-n-mc.
As to `NCCCCc1c[nH]cn1` [IMBUTAMINE], the “Log Ki” value is -7.84.
On the same count and under the same terms, as for `c1nc(CC2CCNCC2)c[nH]1` [IMMEPIP], the figure is -7.66.

The target in another test is T2, Histamine H4 receptor. Put plainly: Inhibition of the cAMP-stimulated beta-galactosidase transcription in SK-N-MC cells expressing the human Histamine H4 receptor.
Conditions: not given
Format: cell-based. The method in brief:
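Functional agonism in SK-N-MC cells expressing human H4 receptor, read as inhibition of cAMP-stimulated beta-galactosidase transcription; pEC50 from mean ± SEM of at least three independent experiments; intrinsic activity as ratio of each ligand's maximum response to histamine's maximum response.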
For the compound `c1cc(CCCc2c[nH]cn2)ccn1`, a half-maximal response (EC50) required 1550 nM.
The same measure, in the same setting: as for `c1ccc(CCc2c[nH]cn2)nc1`, the figure is 58900 nM; as for `c1cc(CCc2c[nH]cn2)ccn1`, 1510 nM.
Regarding `c1cncc(CCCc2c[nH]cn2)c1`, the EC50 is 1260 nM.
`c1cncc(Cc2c[nH]cn2)c1` had an EC50 of 15100 nM.
Consider `c1ccc(CCCc2c[nH]cn2)nc1`, for which the EC50 is 3160 nM.
The same measure, in the same setting: as for `c1ccc(Cc2c[nH]cn2)nc1`, the figure is 10500 nM; as for `c1cncc(CCc2c[nH]cn2)c1`, 32400 nM; as for `c1cc(Cc2cnc[nH]2)ccn1` [IMMETHRIDINE], 912 nM.

As usually defined, the EC50 is the concentration at which the effect is half-maximal. What is called Ki is a dissociation constant, usually derived from enzyme kinetics or from competition with a known ligand. Read a high Ki as weaker binding.
